# Measurements collected from several papers.
# Target: Serine/threonine-protein kinase DCLK1 (DCLK1, Homo sapiens, UniProt O15075)
# Residues used in one study (O15075 1-740): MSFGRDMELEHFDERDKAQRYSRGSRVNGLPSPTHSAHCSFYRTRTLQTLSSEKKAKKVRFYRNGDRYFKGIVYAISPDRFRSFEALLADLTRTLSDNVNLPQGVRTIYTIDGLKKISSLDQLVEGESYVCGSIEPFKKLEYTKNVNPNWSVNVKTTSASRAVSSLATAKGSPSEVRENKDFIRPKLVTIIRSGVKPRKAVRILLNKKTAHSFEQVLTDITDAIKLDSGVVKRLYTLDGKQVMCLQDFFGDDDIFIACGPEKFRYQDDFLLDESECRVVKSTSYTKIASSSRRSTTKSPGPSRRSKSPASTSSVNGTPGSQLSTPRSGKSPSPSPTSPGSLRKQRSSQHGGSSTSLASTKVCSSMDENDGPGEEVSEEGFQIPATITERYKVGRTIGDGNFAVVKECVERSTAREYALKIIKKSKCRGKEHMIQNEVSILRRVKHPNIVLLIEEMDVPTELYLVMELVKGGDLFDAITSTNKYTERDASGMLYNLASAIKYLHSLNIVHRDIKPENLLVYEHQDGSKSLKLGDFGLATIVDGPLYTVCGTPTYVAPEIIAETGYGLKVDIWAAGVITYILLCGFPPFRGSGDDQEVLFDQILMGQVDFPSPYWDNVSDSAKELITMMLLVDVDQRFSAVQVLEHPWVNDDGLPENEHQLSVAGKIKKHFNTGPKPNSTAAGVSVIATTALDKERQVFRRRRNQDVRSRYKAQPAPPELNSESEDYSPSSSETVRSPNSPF
Compound,read-out,action,technique,concentration,measurement,value
CC(C)S(=O)(=O)c1ccc2nccc(Nc3ccc4sc(C5CCCC5)nc4c3)c2c1,enzyme activity,inhibitor,,1 µM,activity vs control,102%
CCCCC(=O)Nc1ccc(-c2ccc3ncn(CCC)c(=O)c3c2)cn1,binding,,competition with immobilised ligand,0.5 µM,remaining binding,68%
N#Cc1ccc(NC(=O)Nc2ccccc2)cc1,cell-free assay,,competition with immobilised ligand,25 µM,remaining binding,91%
C1=C/COCc2cc(ccc2OCCN2CCCC2)Nc2nccc(n2)-c2cccc(c2)COC/1,cell-free assay,,,0.1 µM,remaining signal,100%
C[C@H]1CC[C@H](n2c3cnccc3c3cnc(Nc4ccc5c(n4)CCN(C(=O)CO)C5)nc32)CC1,cell-free assay,,,1 µM,remaining signal,75%
C=CC(=O)N1CCC([C@@H]2CCNc3c(C(N)=O)c(-c4ccc(Oc5ccccc5)cc4)nn32)CC1,enzyme activity,inhibitor,,1 µM,inhibition,41%
CN1CCN(C(=O)c2ccc(NC(=O)Nc3ccc(N(C)c4ccnc(Nc5ccc(CS(C)(=O)=O)cc5)n4)cc3)cc2)CC1,binding,,competition with immobilised ligand,1 µM,remaining binding,97%
COc1ccc2oc(-c3ccc4nc(N)oc4c3)c/c(=N\c3ccccc3NC(=O)CCN)c2c1,binding,,,1 µM,remaining binding,96%
CC#CC(=O)N1CCC[C@H]1c1nc(-c2ccc(C(=O)Nc3ccccn3)cc2)c2c(N)nccn12,enzyme activity,inhibitor,,1 µM,inhibition,15%
